Source: PubChem BioAssay
Hits are enriched below; roughly 1.8% of the tested compounds scored in any of these assays.
CAL PDZ FP-1: blocks peptide binding to the human CAL PDZ domain; 300,000 tested, 0.92% active; purified CAL PDZ, TMR-peptide fluorescence polarization, 1 h; Q9HD26; inhibition, % at 24.9 µM;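 active = mean inhibition of at least 30% with at least half of replicates also reaching 30%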;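 note: 0% = DMSO neutral control and 100% = excess unlabeled competitor peptide PRC23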
GRK2 aptamer HTS: blocks RNA aptamer binding to human GRK2. bead flow cytometry, FAM-aptamer displacement from GRK2. inhibition of aptamer binding, % at 10 µM. 330,000 tested, 0.59% active. AID 488847;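 active = inhibition of aptamer binding above 40%, roughly 3 SD of noise, on plates passing a quality check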;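 note: median bead fluorescence of bound FAM aptamer so fluorescent compounds give negative values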
Target sequence (P25098 whole entry, looked up): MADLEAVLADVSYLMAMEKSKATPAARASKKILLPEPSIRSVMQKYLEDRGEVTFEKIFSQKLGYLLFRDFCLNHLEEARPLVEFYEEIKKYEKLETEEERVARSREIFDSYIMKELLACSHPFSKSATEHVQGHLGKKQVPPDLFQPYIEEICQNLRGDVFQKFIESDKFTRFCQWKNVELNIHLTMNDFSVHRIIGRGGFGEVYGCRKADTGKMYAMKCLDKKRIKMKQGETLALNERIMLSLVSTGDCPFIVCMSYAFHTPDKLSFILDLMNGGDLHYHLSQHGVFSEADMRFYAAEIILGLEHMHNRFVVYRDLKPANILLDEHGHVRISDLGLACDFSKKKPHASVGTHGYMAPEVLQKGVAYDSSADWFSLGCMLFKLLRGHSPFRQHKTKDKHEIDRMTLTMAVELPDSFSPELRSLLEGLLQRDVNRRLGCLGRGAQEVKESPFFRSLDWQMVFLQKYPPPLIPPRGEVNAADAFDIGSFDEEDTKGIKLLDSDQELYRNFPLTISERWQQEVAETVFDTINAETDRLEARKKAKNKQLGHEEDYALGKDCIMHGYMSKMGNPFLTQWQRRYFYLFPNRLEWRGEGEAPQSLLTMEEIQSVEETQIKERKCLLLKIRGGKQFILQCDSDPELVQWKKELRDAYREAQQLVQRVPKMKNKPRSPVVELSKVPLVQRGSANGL
ARNT TACC3 PPI: ARNT/TACC3 interaction disruption; inhibition, % at 9.99 µM; AlphaScreen His-ARNT PAS-B/GST-TACC3 binding, luminescence; TACC3 fragment carries E629A point mutation; Q9Y6A5; 390,000 tested, 0.66% active; AID 623870;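 active = mean inhibition of replicates at least 50% and at least half of replicates each reaching 50%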;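 note: 0% = complete ARNT plus TACC3 wells and 100% = ARNT alone without TACC3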
Tn7 DDE FP: DD(E)-Tn7 binding inhibition, primary FP screen; P02675; FP displacement of FITC-Tn7 peptide from fibrin DD(E); 0% = median of compound wells per plate; inhibition, % at 8.3 µM; 370,000 tested, 0.13% active;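 active = inhibition above the mean of compounds falling within the control limits plus 3 SD of them, cut at about 14% in these data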;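 note: 0% = plate median of compound wells and 100% = 10 µM Aha-Tn7 peptide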
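Assay system: Human fibrin DD(E) protein | Medium: Tris buffer with calcium and detergent, pH 7.8 | Reagent: 0.1 µM fluorescent Tn7 | Compound dosing: Single point at 8.3 µM | Times: 10 min preincubation, 3 h with tracer, room temperature | Detection: Fluorescence polarization of the labelled Tn7 tracer | Controls: Aha-Tn7 high control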
DDE Tn6 FP inh: disrupts Tn6 cyclic peptide binding to fibrin D-Dimer-E complex | P02675 | Fibrin DD(E) TRITC-Tn6 fluorescence polarization displacement | inhibition, % at 8.3 µM | 370,000 tested, 0.21% active;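 active = inhibition above a per-campaign cutoff: mean of compounds within control limits plus 3 SD, cut at about 15% in these data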;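 note: 0% = median of all compound wells on the plate and 100% = blocking peptide control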
CAL PDZ FP-2: inhibitors of human CAL PDZ peptide binding; Q9HD26; purified CAL PDZ, TMR-peptide fluorescence polarization, 1 h; inhibition, % at 20 µM; 330,000 tested, 0.02% active; AID 504414;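 active = highest replicate inhibition of at least 40%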;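 note: plate controls were DMSO neutral control wells for no effect and unlabeled competitor peptide control wells for full effect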
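System: tagged CAL PDZ domain. Schedule: 1 h room-temperature incubation prior to read. Signal: fluorescence polarization (mP). Measure: percent inhibition from loss of millipolarization.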
ARNT Alpha ctr-1: AlphaScreen artifact in ARNT/TACC3 counter-screen; His-ARNT PASB-GST AlphaScreen artifact counter-screen, luminescence; 1,200 tested, 50% active; AC50, µM (titrated, usually from 68 µM), for inactives: at the top dose activity change, negative = signal decrease; shares compounds with ARNT TACC3 PPI;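 active = every separate test run was called active for a drop in luminescence, with AC50 within twice the top valid dose, actives reach about 71 µM in these data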
ARNT Alpha ctr-2: produces AlphaScreen artifacts in ARNT-TACC3 counter-screen; AC50, µM; 45 tested, 70% active; shares compounds with ARNT TACC3 PPI; Dual-tagged His-ARNT PASB-GST AlphaScreen artifact counter-screen; AID 720564;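 active = luminescence drop, with half-maximal potency fitted within twice the sample's top valid dose, cut at about 70 µM in these data; inactive = the rest, including signal moving the wrong way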
Starred values were filed as active, the others as inactive; i = inactive; nt = no result shown; [ ] = another dose, or the depositor's remark.

SMILES | CAL PDZ FP-1 | GRK2 aptamer HTS | ARNT TACC3 PPI | Tn7 DDE FP | DDE Tn6 FP inh | CAL PDZ FP-2 | ARNT Alpha ctr-1 | others
C[C@H]1CN([C@@H](C)CO)C(=O)Cc2cc(NS(=O)(=O)c3cccs3)ccc2O[C@H]1CN(C)C | nt | nt | -4 | nt | nt | nt | nt
Cc1noc(C)c1NC(=O)N[C@@H]1C=C[C@@H](CC(=O)N2CCN(C)CC2)O[C@H]1CO | nt | nt | -11 | nt | nt | nt | nt
C/C=C/c1ccc([C@H]2[C@@H](CNC(=O)CC)N(Cc3ccccn3)[C@H]2CO)cc1 | nt | nt | 47* | nt | nt | nt | -15%[42 µM]
C[C@@H]1CN([C@@H](C)CO)C(=O)Cc2cc(NC(=O)Nc3ccc(C(F)(F)F)cc3)ccc2O[C@@H]1CN(C)CC1CCCCC1 | nt | nt | 31 | nt | nt | nt | nt
O=C(Nc1nc(-c2ccccn2)cs1)C12CC3CC(CC(O)(C3)C1)C2 | -2 | 4 | 71* | -4 | -1 | -1 | 62µM*
CN1CCN(C(c2ccccn2)c2cc(Cl)c3cccnc3c2O)CC1 (stereo not drawn) | 14 | 0 | 52* | 1 | 5 | -1 | 21µM*
COc1cccc(/C=N/Nc2ccnc(=O)[nH]2)c1O | 5 | 0 | 57* | -3 | 1 | nt | 60µM*
CC1CCN(S(=O)(=O)c2ccc(C(=O)Nc3nnc(C4=COCCO4)o3)cc2)CC1 | nt | 0 | 62* | -4 | -7 | 0 | -25% | ARNT Alpha ctr-2=>136
O=C(N/N=C/c1cc(Cl)cc(Cl)c1O)c1ccncc1 | 0 | 1 | 54* | 0 | -5 | -4 | 34µM*
C[C@H](CO)N1C[C@H](C)[C@H](CN(C)C(=O)C2CC2)Oc2ncc(C#CC3CCCC3)cc2C1=O | nt | nt | 15 | nt | nt | nt | nt
O=C(O)C1C2C=CC(C2)C1C(=O)NCCCn1ccnc1 (stereo not drawn) | nt | 1 | 54* | 4 | 3 | -1 | 3%
CC(C)(O)C#Cc1ccc([C@@H]2[C@H]3CN(C(=O)c4ccncc4)CCCCN3[C@H]2CO)cc1 | nt | nt | 22 | nt | nt | nt | nt
O=C(CSc1ccc2nnc(-c3ccccn3)n2n1)Nc1ccccc1F | -2 | 4 | 53* | -2 | 6 | -2 | -34%
O=C(NCCN1CCCCC1)c1cc(-c2ccccc2)on1 | nt | nt | nt | nt | nt | nt | 5%[38 µM]
CC1=NNC(=O)C1CC(=O)N/N=C/c1sccc1C (stereo not drawn) | nt | 2 | 2 | -3 | -3 | -2 | nt
CC(C)(C)CCNC(=O)c1cc(-c2ccccc2)on1 | nt | nt | nt | nt | nt | nt | 68µM*
CCCCCOc1ccc(NC(=O)CSc2cccc3cccnc23)cc1 | -5 | 0 | 58* | 4 | 1 | 0 | 63µM*
O=C(Nc1nc(-c2ccncc2)cs1)c1ccco1 | 5 | 1 | 7 | 3 | -8 | -2 | nt | ARNT Alpha ctr-2=i
O=C(Nc1ccccc1C(F)(F)F)c1ncn[nH]1 | -1 | 0 | 59* | -6 | 1 | -3 | -28%
COC(=O)c1[nH]c2ccc(C)cc2c1NC(=O)c1ccccc1[N+](=O)[O-] | 0 | 1 | 54* | -1 | -3 | 1 | -6%
CC1CCN(S(=O)(=O)c2ccc(C(=O)Nc3nnc(-c4ccccn4)o3)cc2)CC1 | 1 | 3 | 42 | -3 | 6 | -2 | nt | ARNT Alpha ctr-2=>136
Cc1ccc([C@H]2C[C@]34CN(Cc5ccccc5)S(=O)(=O)[C@H]3C[C@H]2O4)cc1 | nt | nt | nt | 1 | 4 | nt | nt
CCn1cnc2cc(NCc3ccc(C)cc3)ccc21 | -1 | 2 | 5 | 7 | 2 | -4 | nt
CCCNC(=O)C[C@H]1C[C@H]2c3cc(NS(=O)(=O)c4ccc(F)cc4)ccc3O[C@H]2[C@@H](CO)O1 | nt | nt | -6 | nt | nt | nt | nt
C/C(=N\NC(=O)c1ccncc1)C12CC3CC(CC(C3)C1)C2 | -4 | 1 | 51* | 4 | -2 | -1 | 5%
SMILES | CAL PDZ FP-1 | GRK2 aptamer HTS | ARNT TACC3 PPI | Tn7 DDE FP | DDE Tn6 FP inh | CAL PDZ FP-2 | ARNT Alpha ctr-1 | others
O=C(NCC1CCCCC1)c1cc(-c2ccccc2)on1 | nt | nt | nt | nt | nt | nt | 4%[38 µM]
CC1CC(C)CN(S(=O)(=O)N2CCCC(C(=O)NC(C)c3ccccc3)C2)C1 (stereo not drawn) | -4 | 1 | 2 | 10 | 3 | -1 | nt
COc1ccc(C(=O)N2C[C@H]3[C@@H](c4ccccc42)[C@H](CO)N3Cc2ccccc2)cc1 | nt | nt | -4 | nt | nt | nt | nt
CC(C)NC(=O)Nc1ccc2c(c1)CC(=O)N([C@H](C)CO)C[C@H](C)[C@H](CN(C)S(=O)(=O)c1cccs1)O2 | nt | nt | 108* | nt | nt | nt | -10%[38 µM]
N#Cc1ccccc1S(=O)(=O)N1CCN(C(=O)C2CCCC2)CC1 | -6 | 0 | -4 | -1 | -3 | nt | nt
O=C(Nc1nnc(-c2cccs2)o1)c1ccc(S(=O)(=O)N2CCOCC2)cc1 | 2 | 2 | 45* | -1 | -3 | 0 | 34µM*
COCC(=O)Nc1ccc2c(c1)C(=O)N(C)C[C@@H](OC)[C@H](C)CN(C(=O)C1CCCC1)[C@@H](C)CO2 | nt | nt | -3 | nt | nt | nt | nt
